Experiments:
[1] = folding enthalpy; higher = less favourable; fluorescence melt of hairpins on a sequencing array, two-state fit; conditions: sodium 0.088 M
How it was run: (§1)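 Folding enthalpy and melting temperature come from bootstrapped two-state fits to Cy3 fluorescence of library hairpins carrying annealed Cy3 and quencher oligos on a sequenced MiSeq flow cell. Imaging was done in 50 mM Na-HEPES pH 8.0, 25 mM NaCl, stepping by 2.5 °C up to 60 °C, and signals were normalised to pre-quench Cy3 and to control constructs. Results of four replicates were combined by inverse variance, and fitted temperatures were raised by 9.35 °C to match UV melts.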

[2] = melting temperature; fluorescence melt of hairpins on a sequencing array, two-state fit, raised by 9.35 °C to match UV melts; conditions: sodium 0.088 M
How it was run: as §1

Sequence | folding enthalpy [1] | Tm [2]
GCTGCCGAAAGGCAAGC ((((((....))).))) | -19.2 kcal/mol | 66.7 °C
GCTGCCGAAAGGCACAGC ((((((....)))..))) | -13.4 kcal/mol | 48.2 °C
GCTGCCGAAAGGCAGAGC ((((((....)))..))) | -10 kcal/mol | 67.1 °C
GCTGCCGAAAGGCGAAGC ((((((....)))..))) | -15.5 kcal/mol | 49 °C
GCTGCCGAAAGGCGTAGC ((((((....)))..))) | -17.2 kcal/mol | 50.5 °C
GCTGCCTCGAAAGAGAGC (((..(((....)))))) | -14 kcal/mol | 42.3 °C
GCTGCGCGAAAGCCCGGC ((.(.((....)).).)) | -17.5 kcal/mol | 44.1 °C
GCTGCGCGAAAGCCCTGC ((.(.((....)).).)) | -17.3 kcal/mol | 38.5 °C
GCTGCGCGAAAGCTCGGC ((.(.((....)).).)) | -22.4 kcal/mol | 48.3 °C
GCTGCGCGAAAGCTTAGC (((..((....))..))) | -20.5 kcal/mol | 39.6 °C
GCTGCGGGAAACTGCGGC ((.((.(....).)).)) | -47.5 kcal/mol | 51.8 °C
GCTGCTCGAAAGAGGAGC (((.(((....))).))) | -38.9 kcal/mol | 59.6 °C
GCTGCTCGAAAGAGTAGC (((.(((....))).))) | -38.9 kcal/mol | 62.1 °C
GCTGCTGGAAACAGCAAC (.(((((....))))).) | -12.1 kcal/mol | 44.3 °C
GCTGGACCGAAAGGTAGC (((..(((....)))))) | -18.5 kcal/mol | 39.5 °C
GCTGGACGAAAGTCAAGC (((.(((....))).))) | -38.3 kcal/mol | 58.7 °C
GCTGGAGGAAACTCCAAC (.(((((....))))).) | -15.6 kcal/mol | 38 °C
GCTGGCGAAAGCCTCAGC ((((((....)))..))) | -14.7 kcal/mol | 46.6 °C
GCTGGCGGAAACACCAGC (((((.(....).))))) | -40.8 kcal/mol | 53.5 °C
GCTGGCGGAAACGCCAAC (.(((((....))))).) | -11.2 kcal/mol | 43.7 °C
GCTGGCGGAAACGCTGGC ((..(((....)))..)) | -32.7 kcal/mol | 53.7 °C
GCTGGCTCGAAAGAGAGC (((..(((....)))))) | -11.1 kcal/mol | 36.9 °C
GCTGGGCGAAAGCACGGC ((.(.((....)).).)) | -21.2 kcal/mol | 69.1 °C

Sequence | folding enthalpy [1] | Tm [2]
GCTGGGCGAAAGCATAGC (((..((....))..))) | -22.9 kcal/mol | 54.2 °C
GCTGGGCGAAAGCCATGC ((..(((....)))..)) | -19.2 kcal/mol | 55.1 °C
GCTGGGCGAAAGCCGAGC (((.(((....))).))) | -38.5 kcal/mol | 58.6 °C
GCTGGGCGAAAGCCGTGC ((..(((....)))..)) | -18.2 kcal/mol | 47.6 °C
GCTGGGCGAAAGCGCGGC ((.(.((....)).).)) | -33.2 kcal/mol | 64.1 °C
GCTGGGCGAAAGCTAAGC (((..((....))..))) | -22.1 kcal/mol | 53.9 °C
GCTGGGGGAAACCCTGGC ((..(((....)))..)) | -23.4 kcal/mol | 49.1 °C
GCTGGTGAAAACCAGC ((((((....)))))) | -22.6 kcal/mol | 69.1 °C
GCTGGTGCGAAAGCAAGC (((..(((....)))))) | -14.5 kcal/mol | 43 °C
GCTGGTGGAAACACTGGC ((..(((....)))..)) | -30.1 kcal/mol | 45.9 °C
GCTGTAGGAAACTACAAC (.(((((....))))).) | -19.2 kcal/mol | 30.9 °C
GCTGTCACGAAAGTGAGC (((..(((....)))))) | -12.2 kcal/mol | 38.3 °C
GCTGTCCGAAAGGAAGC (((.(((....)))))) | -23.9 kcal/mol | 49.1 °C
GCTGTCGAAAGACGAGC ((((((....))).))) | -25.6 kcal/mol | 54.1 °C
GCTGTCGAAAGACTAAGC ((((((....)))..))) | -20 kcal/mol | 46.2 °C
GCTGTGCGAAAGCAAGC (((.(((....)))))) | -21.5 kcal/mol | 51.8 °C
GCTGTGCGAAAGCATTGC ((..(((....)))..)) | -20.7 kcal/mol | 53.5 °C
GCTGTGCGAAAGCCCGGC ((.(.((....)).).)) | -20 kcal/mol | 46.8 °C
GCTGTGCGAAAGCCGAGC (((..((....))..))) | -19 kcal/mol | 41.8 °C
GCTGTGCGAAAGCGCCGC ((.(.((....)).).)) | -18.6 kcal/mol | 49.6 °C
GCTGTGCGAAAGCGCTGC ((.(.((....)).).)) | -25.6 kcal/mol | 60.1 °C
GCTGTGCGAAAGCTCGGC ((.(.((....)).).)) | -24.6 kcal/mol | 56 °C
GCTGTTCGAAAGAAAAGC (((.(((....))).))) | -28.6 kcal/mol | 46.5 °C

Reference: the array DNA melting data of Ke et al. (doi:10.1101/2024.01.08.574731)
